From PubChem BioAssay
A selection follows.
PGC1a Ac signal: raises PGC1a acetylation signal in U2OS cells; U2OS PGC1a acetylation AlphaScreen, overnight; activation, % at 15.6 µM; actives 0.21% (n = 350,000); AID 651723;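 active means every replicate reaching activation of at least 50%, whatever the mean replicate activation; inconclusive means replicates that disagree or another doubt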;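 further: hits raise the AlphaScreen acetylation signal above neutral controls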
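Incubation: overnight compound treatment, 37 °C. System: U2OS cells transduced with flag-tagged PGC1a and GCN5 acetyltransferase. Detection: AlphaScreen lysate read. Compound: single-point compound dosing.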
Hep G6PC suppr: hepatocyte G6PC expression change via PGC-1a acetylation activation | primary mouse hepatocytes, G6PC mRNA qPCR, forskolin | G6PC suppression (normalized activity, % of positive control; higher = more suppression), % at 26 µM | AID 743463 | 240 tested, under 10 active | shares compounds with PGC1a Ac signal;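 active means dose curves showing G6PC suppression whose half-maximal dose is at most twice the top valid dose; inconclusive means flat curves with moderate negative activity, or unreliable fits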;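 further: G6PC expression relative to GAPDH housekeeping gene as delta delta Ct; 0% = median of neutral control wells and 100% = median of positive control wells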
PCK1 hep suppr: hepatocyte PCK1 expression change via PGC-1a acetylation activation; shares compounds with PGC1a Ac signal; primary mouse hepatocytes, PCK1 mRNA qPCR, forskolin-stimulated; PCK1 expression decrease, unspecified at 26 µM; 230 tested, under 10 active; AID 743465;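 active means compounds lowering PCK1 expression whose fitted half-maximal concentration is at most twice the top tested dose; inconclusive means flat fit with moderate opposite-direction effect, or poor fit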;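 further: values are delta delta Ct of PCK1 relative to GAPDH; higher delta delta Ct means lower PCK1 expression so positive values indicate hits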
PGC1a hep suppr: PGC-1a acetylation activators affecting PGC-1a expression in hepatocytes. shares compounds with PGC1a Ac signal. primary mouse hepatocytes, PGC-1a mRNA qPCR, forskolin; top dose 26 µM. max activity (PGC-1a expression decrease), %. 240 tested, under 10 active. AID 743467;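 active means compound lowering PGC-1a expression with fitted half-maximal concentration at most twice its top tested dose; inconclusive means flat curve with moderate opposite-direction effect, or poor fit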;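 further: 0% = neutral control wells median and 100% = positive control wells median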
* marks the source's active call; other numbers are inactive results; ? = inconclusive; nt = not tested or not shown; [ ] = another dose, or the depositor's remark.

SMILES	PGC1a Ac signal	Hep G6PC suppr	PCK1 hep suppr	PGC1a hep suppr
CCNc1nc(Oc2ccc(C#N)cc2)cc(C(F)(F)F)n1	-41.5	nt	nt	nt
CCN(CC)C(=O)c1sc(NC(=O)c2ccncc2)c(C(=O)OC)c1C	-52.4	nt	nt	nt
c1ccc(C(c2nnnn2Cc2cccs2)N2CCN(C3CCCC3)CC2)cc1 (stereo not given)	-42.2	26.8	34.4	37.7
CSC1SCC2C(=O)N(C)C(C(C)C)C(=O)OCC(NC(=O)c3cnc4ccccc4n3)C(=O)NC(C)C(=O)N(C)C1C(=O)N(C)C(C(C)C)C(=O)OCC(NC(=O)c1cnc3ccccc3n1)C(=O)NC(C)C(=O)N2C (stereo not given)	-39.2	nt	nt	nt
CC(C)C#Cc1ccc([C@@H]2[C@H]3CN(C(=O)NC4CCCC4)CC(=O)N3[C@H]2CO)cc1	-48.3	nt	nt	nt
CCCOc1ccc(C(=O)Nc2cccnc2)cc1	76.7*	-37.9	56.6	54.1
COC(=O)C(Nc1ccccc1Cl)(c1cc(C)c(O)c(C)c1)C(F)(F)F (stereo not given)	68.9*	30.3	19.1[8 µM]	?
C[C@@H]1CN([C@@H](C)CO)C(=O)c2c(c3ccccc3n2C)-c2ccccc2CO[C@@H]1CN(C)C(=O)c1ccccc1	76.3*	22.3[23.5 µM]	44.2[23.5 µM]	169.2
CO[C@@H](C(=O)N(C)C[C@H]1OCc2ccccc2-c2c(n(C)c3ccccc23)C(=O)N([C@H](C)CO)C[C@H]1C)c1ccccc1	72.2*	7.7	31.7	79.3
COc1cccc(N2CCN(c3ncnc4c3[nH]c3ccc(F)cc34)CC2C)c1 (stereo not given)	-76.9	nt	nt	nt
Cc1ccc(C(=O)NNC(=O)c2cccc(Br)c2)cc1	-63.2	nt	nt	nt
Cc1cccc(-c2ccc3[nH]c4c(c3c2)CCN2C[C@@H]([C@H](C)O)[C@@H](N(C)C(=O)NC3CCCCC3)C[C@@H]42)c1	-40.5	nt	nt	nt
COc1ccc(-n2nc(C#N)c(Cl)cc2=O)cc1	-89.9	nt	nt	nt
CC(=O)c1cccc(N(C(=O)c2cnccn2)C(C(=O)NCc2ccccc2)c2ccco2)c1 (stereo not given)	96.0*	44.6	129	188.1
O=c1c2c(nc3c(-c4ccc(Cl)cc4)c[nH]n13)CCCC2	-40.6	nt	nt	nt
Nc1ccc(N2CCCCC2)cc1N1CCCCC1	53.6*	nt	nt	nt
c1coc(CN(Cc2cccs2)Cc2nnnn2C2CCCCC2)c1	?	-10.4	70.4	?
CC(C)Cc1nnc(NC(=O)c2cc3c(s2)CCC3)s1	-43.2	nt	nt	nt
CN(C)CCCN(C(=O)CCOc1ccccc1)c1nc2ccc(F)cc2s1	-50.5	nt	nt	nt
NCCCCCC(=O)O	-51.2	nt	nt	nt
COc1ccc(C(C)(O)c2nc(-c3ccc(S(C)(=O)=O)cc3)cs2)cc1 (stereo not given)	?	-43.2	16.2	49.1
CO[C@@H]1CN(C)C(=O)c2cc(NC(C)=O)ccc2OC[C@H](C)N(Cc2cc(F)ccc2F)C[C@H]1C	-55.0	nt	nt	nt
CC(=O)Nc1ccc(Nc2ncnc3c2cnn3-c2ccc(C)cc2C)cc1	131.3*	-72.7	nt	130.2
O=C(C[C@H]1CC[C@H]2[C@@H](COC[C@@H](O)CN2C(=O)c2cc(Cl)cc(Cl)c2)O1)N1CCc2ccccc2C1	?	26.1	59.3	91.4
N=c1n(Cc2ccccc2)c2ccccc2n1CC(O)COc1ccc(Cl)cc1Cl (stereo not given)	-44.3	nt	nt	nt
SMILES	PGC1a Ac signal	Hep G6PC suppr	PCK1 hep suppr	PGC1a hep suppr
O=C(Nc1cccc(C(F)(F)F)c1)c1sc(Cl)nc1C(F)(F)F	120.6*	nt	nt	nt
COC(=O)c1[nH]c2ccc(F)cc2c1NS(=O)(=O)c1ccc(OC)cc1OC	-43.1	nt	nt	nt
CN(C)CCCN(C(=O)c1cc2cc([N+](=O)[O-])ccc2s1)c1nc2cc3c(cc2s1)OCCO3	-53.6	nt	nt	nt
O=c1[nH]cnc2c1ccn2C1OC(CO)C(O)C1O (stereo not given)	138.1*	nt	nt	nt
CCN(CC)S(=O)(=O)c1cccc(-c2nnc(SCc3ncc(-c4ccccc4)o3)n2C)c1	-43.2	nt	nt	nt
Cc1ccc(-c2ccc(C3[C@@H]4CN(C(=O)Nc5ccc(C(F)(F)F)cc5)C[C@H]3N4)cc2)cc1 (stereo not given in full)	-69.7	nt	nt	nt
C=CCOc1ccccc1CNc1ccc2[nH]c(=O)[nH]c2c1	-43.8	nt	nt	nt
Cc1nc2ccccn2c1C(=O)/C=C/c1ccc(F)cc1	-40.9	nt	nt	nt
CCCCCCC1CC(=O)NC(=S)N1 (stereo not given)	-62.8	nt	nt	nt
Cc1ccc(S(=O)(=O)N2CCCC2)cc1C(=O)O	-59.1	nt	nt	nt
N#Cc1cccc(C(c2nnnn2C2CCCC2)N2CCCCCC2)c1 (stereo not given)	?	32.5	231	92.3
Cn1cc(-c2ccc(C(=O)NCc3cccc(Cl)c3)c3occc23)cn1	59.4*	-68.3	-9.16	63.9
C[C@@H]1CN([C@H](C)CO)C(=O)c2c(c3ccccc3n2C)-c2ccccc2CO[C@@H]1CN(C)C(=O)c1ccccc1	57.7*	73.4	?	?
O=C(COn1nnc2ccc(Cl)cc21)NC12CC3CC(CC(C3)C1)C2	-84.7	nt	nt	nt
O=S(=O)(Nc1cc(Sc2ncn[nH]2)c(O)c2ccccc12)c1ccccc1	-72.4	nt	nt	nt
O=C(NC(=S)Nc1ccccc1N1CCCC1)c1cccs1	-50.8	nt	nt	nt
Cc1ccc(-c2nnc(N3CCN(C(=O)COc4ccccc4)CC3)c3ccccc23)cc1	94.2*	360.4	nt	120.9
CN1CCN(C/C(=C2/N=C(c3ccccc3)OC2=O)N(C)C)CC1	-50.8	nt	nt	nt
C[C@@H]1CN([C@@H](C)CO)S(=O)(=O)c2ccc(-c3ccc(C#N)cc3)cc2O[C@H]1CN(C)C(=O)CN(C)C	-40.8	nt	nt	nt
Cn1cc([N+](=O)[O-])c(C(=O)Nc2nc(-c3ccc(Cl)cc3)cs2)n1	-62.9	nt	nt	nt
COc1ccc(Br)cc1CNc1ccccc1	-40.4	10.5	50	27.5
CN1CCN(c2ccc(CNC(=O)c3ccc(-c4ccnn4C)c4ccoc34)cc2)CC1	?	nt	?	228.5
Fc1ccc(CO/N=C/C2=C(Cl)c3ccccc3CC2)cc1	-79.1	nt	nt	nt
CCCCOc1ccc(CNC(=O)NS(=O)(=O)c2ccc(OCC(C)C)cc2)cc1	-48.9	nt	nt	nt
COc1ccc(-c2[nH]ncc2CN(C)C(C)c2ccon2)cc1F (stereo not given)	-79.8	nt	nt	nt
SMILES	PGC1a Ac signal	Hep G6PC suppr	PCK1 hep suppr	PGC1a hep suppr
COc1cc2nc(SCc3c(C)noc3C)n(CCC3=CCCCC3)c(=O)c2cc1OC	-48.0	nt	nt	nt
COc1cc(CN2CCCC(CO)(Cc3cccc(Cl)c3)C2)cc2c1OCO2 (stereo not given)	-44.5	-15.8[8 µM]	165	85.6
CC(CCC(=O)O)C1CCC2C3CCC4CC(O)CCC4(C)C3CC(O)C12C (stereo not given)	-49.3	nt	nt	nt
O=C(CN1CCC(n2cnc3cccnc32)CC1)NCc1cccs1	nt	17.4	29.6	37.5
O=C(COCc1cc(-c2ccc3c(c2)OCO3)on1)Nc1cccnc1	94.2*	3.1	43.5	?
Cc1[nH]nc2ncc(C(=O)c3ccccc3O)cc12	-44.5	nt	nt	nt
CC(=O)N(Cc1ccc(F)cc1)C1=C(NCCc2ccccc2)C(=O)c2ccccc2C1=O	-84.3	nt	nt	nt
OC(c1ccccc1)(C1CCCCC1)C(CN1CCOCC1)c1ccccc1 (stereo not given)	56.8*	nt	nt	nt
CC(C)CC(NC(=O)c1ccc(Cl)cc1)C(=O)OCC(=O)c1ccc2c(c1)NC(=O)CO2 (stereo not given)	-56.7	nt	nt	nt
CCCCn1c(CN(Cc2ccccc2)Cc2ccccc2)nc2c1c(=O)n(C)c(=O)n2C	?	0.0	193	67.1
COC(=O)/C=C/c1cnc2ccccc2c1	-43.0	nt	nt	nt
CCOC(=O)C1=C(C)N=c2s/c(=C\c3cccc(OCC(=O)O)c3)c(=O)n2C1c1ccccc1OC (stereo not given)	-54.9	nt	nt	nt
